Bioassay records: PubChem BioAssay, several laboratories
This is a sample that favours compounds with a hit; in the whole collection about 12% have one here.
MT stabilizer – microtubule stabilization, imaging screen; HeLa tubulin immunostaining HCS, 24 h; share of cells brighter than vehicle mean+2SD; hit rate 0.83% among 200,000; % tubulin-high responders, % at 10 µM;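 active means plate Z-score above 3 for both tubulin-high and condensed-nucleus cell shares, with cell loss under 80%, at 10 µM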;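 further: anti alpha tubulin signal scored within the nucleus-defined area of each cell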
Autophagy HCS – autophagy modulation, high-content screen | MEF GFP-LC3 puncta imaging; test concentration mostly 10 µM | hit rate 0.98% among 190,000 | calls only at 10 µM (by protocol);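 active means percentage of spot-positive cells more than 3 SD above its plate mean, without a fluorescence outlier flag or 80% toxicity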
L major viab – reduces viability of Leishmania major promastigotes; resazurin fluorescence viability; hit rate 9% among 200,000; inhibition, % at 10 µM; in the data active means inhibition above about 50%;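 further: promastigotes grown with compound for 44 hours at 28 °C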
bCat nuc transl – alters nuclear translocation of beta-catenin in HeLa cells; hit rate 0.3% among 190,000; AID 1665; nuclear translocation activity, % at 5 µM; immunofluorescence imaging;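 active means nuclear translocation activity above 50% at 5 µM, with a well cell count of 50 or more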;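 further: per-cell ratio of nuclear to cytoplasmic median beta-catenin stain intensity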
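Read-out: Nuclear/cytoplasmic beta-catenin signal ratio, % activation | Assay system: Human HeLa cell line | Times: 24 h compound exposure at 37°C, 5% CO2 | Signal: Fluorescence imaging of beta-catenin antibody stain plus DAPI | Dosing: 5 µM primary, 0.02–20 µM confirmation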
Dynein transport – dynein cargo transport inhibition; hit rate 0.47% among 220,000; z-score, hits read low; 3617.4 mouse cells, GR-EGFP nuclear translocation imaging; test concentration mostly 20 µM; stimulated with dexamethasone, 1 µM; stronger effect = lower value; AID 1381;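 active means plate z-score of nuclear minus cytoplasmic receptor signal below a set negative limit, without overly bright fluorescence or cell loss, cut at about -3.5 in these data, passing the limit was not always enough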;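 further: z-score of nuclear minus cytoplasmic ring GR-EGFP intensity difference per well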
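Also added – dexamethasone, 1.0 µM final · Buffer or medium – tet-free, stripped-serum medium · Schedule – induction 48 h, compound 1 h, agonist 30 min · Detection – formaldehyde fixation, Hoechst nuclear stain, 10x automated fluorescence imaging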
CHOP inhibitor – blocks CHOP induction under ER stress; CHO-K1 CHOP-promoter luciferase, tunicamycin-induced, 15-18 h; inhibition, % at 10 µM; hit rate 3.8% among 220,000; AID 2732;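 active means compounds that reduced the stress-induced luciferase reporter signal by more than about 70% of percent inhibition, limit read from the data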
Of the large screens only hits and unclear results are named; the others gave an inactive call.

Cc1cccc(C(=O)N2CCN(c3ccc(C(F)(F)F)cn3)CC2)c1C	none (no result: bCat nuc transl)
O=S(=O)(c1cnc[nH]1)N1CCc2ccccc21	L major viab 61.4
O=C(c1ccco1)N1CCN(CCCCN2C(=O)c3ccccc3C2=O)CC1	none
O=C(CSc1nnc(-c2ccco2)c(-c2ccco2)n1)Nc1ccccc1	L major viab 75
CC(C)(Oc1ccc(Cl)cc1)C(=O)OCC(=O)Nc1ncc(Cl)cc1Cl	CHOP inhibitor 75
COc1cccc(NC(=S)N(CCN(C)C)C(C)c2ccncc2)c1 (centres undefined)	none (no result: MT stabilizer, Autophagy HCS, L major viab)
Cc1cc(/C=N/NC(=O)c2cccc(F)c2)c(C)n1-c1ccccc1	MT stabilizer 16
CC1CCN(c2nnc(-c3ccccc3)c3ccccc23)CC1	none
Cc1nn(-c2ccc(F)cc2)c(C)c1CN1CCN(CCc2ccccc2)C(CCO)C1 (centres undefined)	L major viab 79.2
O=C(NC1CCCC1)C1CCN(C(=O)c2ccc(-c3ccccc3)cc2)CC1	none
O=C(CN1CCNCC1)NCCSc1ccc(Cl)cc1	L major viab 88
Cc1c(-n2c(SC(C)C(=O)NC(N)=O)nc3ccccc3c2=O)c(=O)n(-c2ccccc2)n1C (centres undefined)	none
N#CC1=C(N)Oc2c(ccc3ccccc23)C1c1cccs1 (centres undefined)	MT stabilizer 20, Autophagy HCS active, bCat nuc transl 131 (no result: CHOP inhibitor)
O=C1Nc2ccccc2C(O)(C(=O)N2CCCCC2)N1c1ccccc1 (centres undefined)	none
O=C(Nc1cccc(F)c1)NC1CCN(Cc2ccccc2)CC1	L major viab 56
Cc1c(C(=O)O)c2cc(O)ccc2n1-c1ccccc1	none
COC(=O)C1CCN(Cc2ccc(OCCCN3CCN(c4ccc([N+](=O)[O-])cc4)CC3)cc2)CC1	L major viab 96
CCCOc1cc(CN2CCCCC2)cc(C(C)=O)c1	L major viab 52
CCn1c2ccccc2c2nnc(SCC(=O)N(C)C3CCS(=O)(=O)C3)nc21 (centres undefined)	L major viab 66 (no result: bCat nuc transl)
CCS(=O)(=O)N1CCN(C2CCC(C)CC2)CC1 (centres undefined)	L major viab 90
Cc1ccccc1CNc1ccc(C(CC(N)=O)NC(=O)c2ccccc2)cc1[N+](=O)[O-] (centres undefined)	none (no result: MT stabilizer, Autophagy HCS, L major viab)
CC1(C)CC(=O)/C(=C(\O)c2ccccc2)C(=NCCc2ccccc2)C1	none
O=C(O)CCSc1nnc(COc2cccc3ccccc23)n1-c1cccc(Cl)c1	none
N#C/C(=C\c1c[nH]c2ccccc12)C(=O)Nc1ncc(Cc2ccc(Cl)cc2Cl)s1	none
CCCCc1nc2sc3c(SCC(=O)NCc4ccco4)ncnc3c2c2c1CCC2	MT stabilizer 33, CHOP inhibitor 86
CN1CCN(CCCCC(=O)c2ccccc2)CC1	none
COc1ccc(NC(=S)Nc2cc(S(=O)(=O)N3CCCCC3)ccc2OC)cc1	L major viab 90.9
OC(CN1CCN(c2ccccc2)CC1)Cn1c2ccccc2c2ccccc21 (centres undefined)	CHOP inhibitor 80 (no result: bCat nuc transl)
Cc1cc(=O)oc2cc(O)c(N=Nc3ccccc3)cc12	none (no result: MT stabilizer, Autophagy HCS, L major viab)
CC(=O)Nc1ccc(S(=O)(=O)N(Cc2ccccc2)c2ccccc2F)cc1	none
Cc1ccccc1N(CC(=O)NCCc1ccccc1)C(=O)c1ccc(N2CCCC2)nc1	L major viab 60.7
Cc1nn(CC(=O)Nc2cccnc2N2CCOCC2)c(=O)c2ccccc12	none (no result: MT stabilizer, Autophagy HCS, L major viab, Dynein transport, CHOP inhibitor)
Cc1cc(C)n(CC(O)COc2ccc(OCC(O)Cn3nc(C)cc3C)cc2)n1 (centres undefined)	none (no result: bCat nuc transl, CHOP inhibitor)
CCN1CCN(c2ccc(NC(=O)CCc3c(C)nc4c(-c5ccccc5)c(C)nn4c3C)cc2)CC1	L major viab 100.3 (no result: Autophagy HCS)
COc1ccc(C(=O)CSc2nnc(-c3ccco3)n2C)cc1	none
NC(=O)c1ccsc1NC(=O)CSc1ccccc1F	none
Cc1cc(C)cc(Nc2nc3ccccc3c(=O)[nH]2)c1	none
CCN(CC)C(=O)C(=O)c1cccn1-c1cccc(-n2cccc2C(=O)C(=O)N(CC)CC)c1C#N	none (no result: bCat nuc transl)
COC(=O)c1ccc2c(c1)S(=O)(=O)NC(=NCc1ccco1)S2	L major viab 96
CCCc1nn(C)c(C(=O)Nc2ccccc2)c1Cl	none
CCC(CC)N1CCN(CC2CC=CCC2)CC1 (centres undefined)	none
O=C(CSc1ncc(-c2ccccc2)nn1)NCc1ccco1	none (no result: bCat nuc transl)
O=C(CN1CCC(n2nnc3cc(F)ccc32)CC1)N1CCCc2ccccc21	none
Cc1cc(NC(=O)c2ccccc2)c(Cl)cc1N	CHOP inhibitor 72 (no result: MT stabilizer, Autophagy HCS, L major viab)
COc1ccc(NS(=O)(=O)c2ccc(N3CCOCC3)c(NC(=O)c3ccc(F)cc3)c2)cc1	L major viab 71.9
CC(C)On1c(SC(C)C)nc2ccccc2c1=O	CHOP inhibitor 73.2
CCN(CC)c1ccc(NC(=O)c2cccc(F)c2)c(C)c1	MT stabilizer 37
CCSCc1nnc(SCC(=O)Nc2nc(C)cs2)n1C	none
O=C(CNC(=O)c1ccccc1)NC1(C(=O)NC2CCCC2)CCCCC1	none
COc1cccc(CN(CC2CCCO2)S(=O)(=O)c2ccc(S(=O)(=O)N(C)C)cc2)c1 (centres undefined)	none
CCOC(=O)c1ccc(N2C(=O)CC(N3CCC(C(N)=O)(N4CCCCC4)CC3)C2=O)cc1 (centres undefined)	Autophagy HCS active
Cc1ccccc1N(CC(=O)Nc1ccccc1C(=O)NCc1ccco1)S(=O)(=O)c1ccccc1	none
COc1cc(C(=O)Oc2cccc(Nc3ncnc4ccccc34)c2)cc(OC)c1OC	CHOP inhibitor 92
COc1ccc(CN2C(=O)c3ccccc3C2C(=O)NCc2cccnc2)c(OC)c1 (centres undefined)	Autophagy HCS active
O=C(O)c1ccc(COc2ccc(CO)cc2Cl)cc1	none
O=C(NCc1ccc(Cl)cc1)c1n[nH]c([N+](=O)[O-])c1Cl	none
CCCCN(CCCC)Cc1ccc(C(=O)NNC(=O)Nc2ccccc2)o1	Autophagy HCS active
CCN1CCCC1CNC(=O)c1ccc(Sc2ccc(F)cc2)c([N+](=O)[O-])c1 (centres undefined)	L major viab 100.3
CCCCOC(=O)CSc1nc2ccccc2o1	none (no result: MT stabilizer, Autophagy HCS, L major viab)
Cc1cc(NC(=O)/C(C#N)=C/c2ccc(-c3ccc(SC(F)F)cc3)o2)n(-c2ccccc2)n1	Autophagy HCS active
CCOc1cc(-n2cnnn2)c(OCC)cc1NC(=O)c1cc2ccc(N(CC)CC)cc2oc1=O	Autophagy HCS active (no result: bCat nuc transl, CHOP inhibitor)
O=C(O)C(=O)/C(=C\c1ccc(Cl)cc1)c1ccc2ccccc2n1	none
Cc1ccc(S(=O)(=O)NCCCCCC(=O)Nc2cccc(C)c2)cc1	none (no result: bCat nuc transl)
CN(Cc1cn(C)nc1-c1ccc(Oc2ccccc2)cc1)Cc1cnc2ccccn12	L major viab 78
Cc1ccnc(NS(=O)(=O)c2ccc(NC(=O)C34CC5CC(CC(C5)C3)C4)cc2)n1	none
Cc1cc(C)c2[nH]c(=O)c(CN(Cc3ccc4c(c3)OCO4)Cc3nnnn3C3CCCC3)cc2c1	L major viab 88
CCOc1ccc(-c2nc3scc(-c4cccs4)c3c(=O)[nH]2)cc1	CHOP inhibitor 73
O=C(Cc1cn(Cc2cccc(Cl)c2)c2ccccc12)N1CCCC1	L major viab 99
